Measured values from ChEMBL document CHEMBL4665627 (Eur J Med Chem, 2019).
Converted amounts (≈) assume the structure as drawn. The source made the active and inactive calls. No cut-off for these calls is given here.

How the values were obtained:
[1] = system: Klebsiella pneumoniae; assay: Potentiation of 2-(4-(3-(2-aminothiazol-4-yl)-1-ethyl-6-fluoro-4-oxo-1,4-dihydroquinolin-7-yl)piperazin-1-yl)acetonitrile-induced antibacterial activity against Klebsiella pneumoniae assessed as fold reduction in 2-(4-(3-(2-aminothiazol-4-yl)-1-ethyl-6-fluoro-4-oxo-1,4-dihydroquinolin-7-yl)piperazin-1-yl)acetonitrile MIC by CLSI protocol based two fold serial dilution method; assay type: functional
[2] = system: Staphylococcus aureus; assay: Antibacterial activity against Staphylococcus aureus assessed as bacterial growth inhibition in presence of 2-(4-(3-(2-aminothiazol-4-yl)-1-ethyl-6-fluoro-4-oxo-1,4-dihydroquinolin-7-yl)piperazin-1-yl)acetonitrile by CLSI protocol based two fold serial dilution method; assay type: functional
[3] = system: Staphylococcus aureus; assay: Antibacterial activity against methicillin-resistant Staphylococcus aureus assessed as bacterial growth inhibition in presence of 2-(4-(3-(2-aminothiazol-4-yl)-1-ethyl-6-fluoro-4-oxo-1,4-dihydroquinolin-7-yl)piperazin-1-yl)acetonitrile by CLSI protocol based two fold serial dilution method; assay type: functional
How it was run: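 Checkerboard-type pairing, with each agent tested alone and combined by CLSI two-fold serial dilution. MICs are from three independent experiments. FIC index = (MIC of A combined/MIC of A alone) + (MIC of B combined/MIC of B alone). An index ≤1 is read as synergistic and 1–2 as additive.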

[4] = system: Escherichia coli; assay: Antibacterial activity against Escherichia coli assessed as inhibition of bacterial growth after 24 hrs by CLSI protocol based two fold serial dilution method; assay type: functional
How it was run: (§1)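 Two-fold serial broth dilution in 96-well plates following CLSI; MIC (mM) taken as the lowest concentration giving complete growth inhibition; MIC values from three independent experiments.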

[5] = system: Klebsiella pneumoniae; assay: Antibacterial activity against Klebsiella pneumoniae assessed as bacterial growth inhibition in presence of 2-(4-(3-(2-aminothiazol-4-yl)-1-ethyl-6-fluoro-4-oxo-1,4-dihydroquinolin-7-yl)piperazin-1-yl)acetonitrile by CLSI protocol based two fold serial dilution method; assay type: functional; how it was run: as §1
[6] = system: Staphylococcus aureus; assay: Antibacterial activity against Staphylococcus aureus assessed as inhibition of bacterial growth after 24 hrs by CLSI protocol based two fold serial dilution method; assay type: functional; how it was run: as §1
[7] = system: Klebsiella pneumoniae; assay: Antibacterial activity against Klebsiella pneumoniae assessed as inhibition of bacterial growth after 24 hrs by CLSI protocol based two fold serial dilution method; assay type: functional; how it was run: as §1
[8] = system: Escherichia coli; assay: Antibacterial activity against Escherichia coli assessed as bacterial growth inhibition in presence of 2-(4-(3-(2-aminothiazol-4-yl)-1-ethyl-6-fluoro-4-oxo-1,4-dihydroquinolin-7-yl)piperazin-1-yl)acetonitrile by CLSI protocol based two fold serial dilution method; assay type: functional; how it was run: as §1
[9] = system: Staphylococcus aureus; assay: Antibacterial activity against methicillin-resistant Staphylococcus aureus N315 assessed as inhibition of bacterial growth after 24 hrs by CLSI protocol based two fold serial dilution method; assay type: functional
[10] = system: Staphylococcus aureus; assay: Antibacterial activity against Staphylococcus aureus ATCC 25923 assessed as inhibition of bacterial growth after 24 hrs by CLSI protocol based two fold serial dilution method; assay type: functional; how it was run: as §1
[11] = system: Candida albicans; assay: Antifungal activity against Candida albicans assessed as inhibition of fungal growth after 24 hrs by CLSI protocol based two fold serial dilution method; assay type: functional; how it was run: as §1
[12] = system: Escherichia coli; assay: Antibacterial activity against Escherichia coli ATCC 25922 assessed as inhibition of bacterial growth after 24 hrs by CLSI protocol based two fold serial dilution method; assay type: functional; how it was run: as §1
[13] = system: Candida parapsilosis; assay: Antifungal activity against Candida parapsilosis ATCC 22019 assessed as inhibition of fungal growth after 24 hrs by CLSI protocol based two fold serial dilution method; assay type: functional; settings: Lodderomyces parapsilosis; how it was run: as §1
[14] = system: Saccharomyces cerevisiae; assay: Inhibition of Saccharomyces cerevisiae CGMCC 2.145 chitin synthase at 300 ug/ml using GlcNAc and UDP-GlcNAc as substrate incubated for 60 mins by microplate reader analysis relative to control; settings: dose 300.0 µg/ml
How it was run: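 Chitin synthase inhibition ratio measured at 300 µg/mL test compound, relative to untreated control.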

[15] = system: Staphylococcus aureus; assay: Antibacterial activity against Staphylococcus aureus ATCC 29213 assessed as inhibition of bacterial growth after 24 hrs by CLSI protocol based two fold serial dilution method; assay type: functional
[16] = system: Aspergillus fumigatus; assay: Antifungal activity against Aspergillus fumigatus assessed as inhibition of fungal growth after 24 hrs by CLSI protocol based two fold serial dilution method; assay type: functional; how it was run: as §1
[17] = system: Candida albicans; assay: Antifungal activity against Candida albicans ATCC 90023 assessed as inhibition of fungal growth after 24 hrs by CLSI protocol based two fold serial dilution method; assay type: functional; how it was run: as §1
[18] = system: Acinetobacter baumannii; assay: Antibacterial activity against Acinetobacter baumannii assessed as inhibition of bacterial growth after 24 hrs by CLSI protocol based two fold serial dilution method; assay type: functional; how it was run: as §1
[19] = system: Enterococcus faecalis; assay: Antibacterial activity against Enterococcus faecalis assessed as inhibition of bacterial growth after 24 hrs by CLSI protocol based two fold serial dilution method; assay type: functional; how it was run: as §1
[20] = system: Candida tropicalis; assay: Antifungal activity against Candida tropicalis assessed as inhibition of fungal growth after 24 hrs by CLSI protocol based two fold serial dilution method; assay type: functional; how it was run: as §1
[21] = system: Pseudomonas aeruginosa; assay: Antibacterial activity against Pseudomonas aeruginosa ATCC 27853 assessed as inhibition of bacterial growth after 24 hrs by CLSI protocol based two fold serial dilution method; assay type: functional; how it was run: as §1
[22] = system: Pseudomonas aeruginosa; assay: Antibacterial activity against Pseudomonas aeruginosa assessed as inhibition of bacterial growth after 24 hrs by CLSI protocol based two fold serial dilution method; assay type: functional; how it was run: as §1
[23] = Inhibition of Saccharomyces cerevisiae CGMCC 2.145 chitin synthase using GlcNAc and UDP-GlcNAc as substrate incubated for 60 mins by microplate reader analysis
How it was run: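 Chitin synthase IC50 determined from concentration–inhibition curves.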

[24] = system: Klebsiella pneumoniae; assay: Antibacterial activity against Klebsiella pneumoniae measured every 24 hrs after several passages by serial dilution method; assay type: functional, organism-based

| Structure (SMILES) | MIC [4] [µM] | MIC [6] [µM] | MIC [7] [µM] | MIC [9] [µM] | MIC [10] [µM] | MIC [11] [µM] | MIC [12] [µM] | MIC [13] [µM] | inhibition [14] [%] | MIC [15] [µM] | MIC [16] [µM] | MIC [17] [µM] | MIC [18] [µM] | MIC [19] [µM] | MIC [20] [µM] | MIC [21] [µM] | MIC [22] [µM] | also measured |
| --- | --- | --- | --- | --- | --- | --- | --- | --- | --- | --- | --- | --- | --- | --- | --- | --- | --- | --- |
| CC(=O)OCC1=C(C(=O)O)N2C(=O)[C@@H](NC(=O)CS/C(=N/C(C)C)NC(C)C)[C@H]2SC1 | 17 (≈ 8.03 µg/mL) | 34 (≈ 16.1 µg/mL) | 4 (≈ 1.89 µg/mL) | 4 (≈ 1.89 µg/mL) | – | – | – | – | – | – | – | – | – | – | – | – | – | fold change (FC) [1]: 5; MIC [2]: 4 µM; MIC [3]: 2 µM; MIC [5]: 2 µM; MIC [8]: 8 µM |
| CCn1cc(-c2csc(N)n2)c(=O)c2cc(F)c(N3CCN(CCO)CC3)cc21 | 153 (≈ 63.9 µg/mL) | 153 (≈ 63.9 µg/mL) | 19 (≈ 7.93 µg/mL) | 153 (≈ 63.9 µg/mL) | 77 (≈ 32.1 µg/mL) | 153 (≈ 63.9 µg/mL) | 153 (≈ 63.9 µg/mL) | 77 (≈ 32.1 µg/mL) | 48.3 | 153 (≈ 63.9 µg/mL) | 153 (≈ 63.9 µg/mL) | 153 (≈ 63.9 µg/mL) | 153 (≈ 63.9 µg/mL) | 38 (≈ 15.9 µg/mL) | 153 (≈ 63.9 µg/mL) | 38 (≈ 15.9 µg/mL) | 77 (≈ 32.1 µg/mL) | – |
| CCn1cc(-c2csc(N)n2)c(=O)c2cc(F)c(N3CCN(Cc4ccc(Cl)cc4)CC3)cc21 | 32 (≈ 15.9 µg/mL) | 64 (≈ 31.9 µg/mL) | 129 (≈ 64.2 µg/mL) | 16 (≈ 7.97 µg/mL) | 16 (≈ 7.97 µg/mL) | 32 (≈ 15.9 µg/mL) | 32 (≈ 15.9 µg/mL) | 16 (≈ 7.97 µg/mL) | 56.2 | 64 (≈ 31.9 µg/mL) | 515 (≈ 256 µg/mL) | 64 (≈ 31.9 µg/mL) | 32 (≈ 15.9 µg/mL) | 16 (≈ 7.97 µg/mL) | 32 (≈ 15.9 µg/mL) | 32 (≈ 15.9 µg/mL) | 257 (≈ 128 µg/mL) | IC50 [23]: 320 µM |
| CCn1cc(-c2csc(N)n2)c(=O)c2cc(F)c(N3CCN(C(C)=O)CC3)cc21 | 77 (≈ 32 µg/mL) | 77 (≈ 32 µg/mL) | 39 (≈ 16.2 µg/mL) | 77 (≈ 32 µg/mL) | 39 (≈ 16.2 µg/mL) | 19 (≈ 7.89 µg/mL) | 39 (≈ 16.2 µg/mL) | 39 (≈ 16.2 µg/mL) | 71.1 | 19 (≈ 7.89 µg/mL) | 19 (≈ 7.89 µg/mL) | 19 (≈ 7.89 µg/mL) | 39 (≈ 16.2 µg/mL) | 39 (≈ 16.2 µg/mL) | 77 (≈ 32 µg/mL) | 10 (≈ 4.15 µg/mL) | 39 (≈ 16.2 µg/mL) | – |
| CCn1cc(C(=O)O)c(=O)c2cc(F)c(N3CCNCC3)cc21 [NORFLOXACIN] | 50 (≈ 16 µg/mL) | 2 (≈ 0.639 µg/mL) | 13 (≈ 4.15 µg/mL) | 25 (≈ 7.98 µg/mL) | 3 (≈ 0.958 µg/mL) | – | 25 (≈ 7.98 µg/mL) | – | – | 6 (≈ 1.92 µg/mL) | – | – | 25 (≈ 7.98 µg/mL) | 13 (≈ 4.15 µg/mL) | – | 2 (≈ 0.639 µg/mL) | 6 (≈ 1.92 µg/mL) | Activity [24]: inactive |
| NC(=O)OC[C@H](O)[C@@H](O)[C@H](N)C(=O)N[C@H](C(=O)O)[C@H]1O[C@@H](n2cc(CO)c(=O)[nH]c2=O)[C@H](O)[C@@H]1O [POLYOXIN B] | – | – | – | – | – | – | – | – | 81 | – | – | – | – | – | – | – | – | IC50 [23]: 120 µM |
| CCCCN1CCN(c2cc3c(cc2F)c(=O)c(-c2csc(N)n2)cn3CC)CC1 | 149 (≈ 64 µg/mL) | 75 (≈ 32.2 µg/mL) | 5 (≈ 2.15 µg/mL) | 149 (≈ 64 µg/mL) | 9 (≈ 3.87 µg/mL) | 149 (≈ 64 µg/mL) | 37 (≈ 15.9 µg/mL) | 19 (≈ 8.16 µg/mL) | 41.4 | 19 (≈ 8.16 µg/mL) | 9 (≈ 3.87 µg/mL) | 149 (≈ 64 µg/mL) | 19 (≈ 8.16 µg/mL) | 75 (≈ 32.2 µg/mL) | 9 (≈ 3.87 µg/mL) | 75 (≈ 32.2 µg/mL) | 298 (≈ 128 µg/mL) | – |
| CCN(CC)C(=O)CN1CCN(c2cc3c(cc2F)c(=O)c(-c2csc(N)n2)cn3CC)CC1 | 66 (≈ 32.1 µg/mL) | 137 (≈ 66.7 µg/mL) | 263 (≈ 128 µg/mL) | 66 (≈ 32.1 µg/mL) | 16 (≈ 7.79 µg/mL) | 66 (≈ 32.1 µg/mL) | 66 (≈ 32.1 µg/mL) | 132 (≈ 64.2 µg/mL) | 49.1 | 66 (≈ 32.1 µg/mL) | 66 (≈ 32.1 µg/mL) | 66 (≈ 32.1 µg/mL) | 16 (≈ 7.79 µg/mL) | 132 (≈ 64.2 µg/mL) | 132 (≈ 64.2 µg/mL) | 132 (≈ 64.2 µg/mL) | 132 (≈ 64.2 µg/mL) | – |
